The record followed here is ChEMBL document CHEMBL2074473, “Inhibitory effect of a bitter melon extract on the P-glycoprotein activity in intestinal Caco-2 cells” (Br J Pharmacol, 2004).

T1 sequence (P08183 whole entry): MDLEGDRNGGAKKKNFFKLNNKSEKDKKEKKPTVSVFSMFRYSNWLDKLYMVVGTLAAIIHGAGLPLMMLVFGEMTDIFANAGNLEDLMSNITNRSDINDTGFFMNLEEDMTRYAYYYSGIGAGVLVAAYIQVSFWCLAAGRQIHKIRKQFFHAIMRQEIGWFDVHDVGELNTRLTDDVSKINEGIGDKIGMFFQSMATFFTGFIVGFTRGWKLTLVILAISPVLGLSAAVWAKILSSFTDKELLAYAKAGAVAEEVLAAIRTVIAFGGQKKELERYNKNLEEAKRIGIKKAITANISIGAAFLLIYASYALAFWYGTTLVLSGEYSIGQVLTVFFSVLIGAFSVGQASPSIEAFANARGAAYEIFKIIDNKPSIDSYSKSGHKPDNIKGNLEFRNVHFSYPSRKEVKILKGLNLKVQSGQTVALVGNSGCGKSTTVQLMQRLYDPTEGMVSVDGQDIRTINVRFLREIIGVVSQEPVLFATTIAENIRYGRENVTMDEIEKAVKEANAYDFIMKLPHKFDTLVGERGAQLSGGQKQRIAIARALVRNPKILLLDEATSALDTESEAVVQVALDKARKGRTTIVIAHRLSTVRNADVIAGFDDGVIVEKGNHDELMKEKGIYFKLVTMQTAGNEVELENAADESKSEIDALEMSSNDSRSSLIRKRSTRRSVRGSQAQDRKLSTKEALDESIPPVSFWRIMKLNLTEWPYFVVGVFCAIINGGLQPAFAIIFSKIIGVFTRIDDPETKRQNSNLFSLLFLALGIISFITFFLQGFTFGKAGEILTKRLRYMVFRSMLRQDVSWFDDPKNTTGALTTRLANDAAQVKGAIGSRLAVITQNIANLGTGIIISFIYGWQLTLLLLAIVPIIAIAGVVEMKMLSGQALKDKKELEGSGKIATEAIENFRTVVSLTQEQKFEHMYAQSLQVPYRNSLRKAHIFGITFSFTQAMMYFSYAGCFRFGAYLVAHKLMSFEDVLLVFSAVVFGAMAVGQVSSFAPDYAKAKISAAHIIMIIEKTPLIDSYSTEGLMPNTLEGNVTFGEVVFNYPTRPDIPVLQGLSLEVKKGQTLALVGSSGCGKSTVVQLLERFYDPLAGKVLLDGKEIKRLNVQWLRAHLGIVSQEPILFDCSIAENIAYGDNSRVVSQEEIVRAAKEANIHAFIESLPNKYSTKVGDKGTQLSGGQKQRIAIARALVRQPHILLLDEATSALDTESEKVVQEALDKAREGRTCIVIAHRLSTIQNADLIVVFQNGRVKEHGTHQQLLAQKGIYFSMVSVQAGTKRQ

One series concerns the target T1, ATP-dependent translocase ABCB1 (Homo sapiens, UniProt P08183). Briefly: TP_TRANSPORTER: Rhodamine 123 accumulation in Caco-2 cells. The class given is functional, cell-based. The procedure, abridged:
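Caco-2 monolayers (passages 40–66) grown 14 days on collagen-coated 24-well plates. Cells were equilibrated in HBSS with 4 mM bicarbonate and 10 mM HEPES, pH 7.4, then exposed to 15 μM rhodamine-123 ± sample (2 mg ml−1 extracts) for 2 h at 37°C. After ice-cold PBS/0.05% azide washes, fluorescence was read at ex 485/em 544 nm. Expressed as % of control, mean±s.d., n=4.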
In the case of BITTER MELON, the Activity result was “inhibitor [+]”.

A further series addresses T1, ATP-dependent translocase ABCB1. Briefly: TP_TRANSPORTER: Daunomycin accumulation in Caco-2 cells. The format is functional, cell-based. A digest of the protocol:
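Caco-2 monolayers (passages 40–66) grown 14 days on collagen-coated 24-well plates. After two PBS washes and equilibration in HBSS with 4 mM bicarbonate and 10 mM HEPES, pH 7.4, cells were incubated with 40 nM [3H]-daunomycin ± sample for 2 h at 37°C. Ice-cold PBS/0.05% azide washes, Triton X-100 lysis, scintillation counting. Expressed as % of control, mean±s.d., n=3.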
Take `CCCCCCCCCCCCCCCC(=O)OCC(O)COC(=O)CCCCCCCCCCCCCCC` [1,3-Dipalmitin]: the Activity entry was “is not an inhibitor [-]”.
As to `CCCCCCCCCC(=O)OCC(O)CO` (stereo unspecified) [MONOCTANOIN COMPONENT B], the Activity result was “inhibitor [+]”.
`CCCCCCCCCCCCCCCC(=O)O.OCC(O)CO` [PALMITIC ACID + GLYCEROL]: the Activity result was “is not an inhibitor [-]”.
On the same count and under the same terms, the same measure for `OCC(O)CO` [GLYCERIN]: “is not an inhibitor [-]”.
As for `CCCCCCCCCCCCCCCCCC(=O)OCC(O)CO` (stereo unspecified) [GLYCERYL MONOSTEARATE], the Activity result is “inhibitor [+]”.
Consider `CCCCCCCCCCCCCCCC(=O)OCC(COC(=O)CCCCCCCCCCCCCCC)OC(=O)CCCCCCCCCCCCCCC` [TRIPALMITIN], for which the Activity entry was “is not an inhibitor [-]”.
Regarding `CCCCCCCCCCCCCCCC(=O)OCC(O)CO` (stereo unspecified) [1-Monopalmitin], the Activity result is “inhibitor [+]”.
The same measure, in the same setting: the same measure for `CCCCCCCCCCCCCC(=O)OCC(O)CO` (stereo unspecified): “inhibitor [+]”.
On to `CCCCC/C=C/C/C=C/CCCCCCCC(=O)OCC(O)CO` (stereo unspecified) [1-Monolinolein], for which the Activity result was “inhibitor [+]”.
`CCCCCCCCCCCCCCCC(=O)OCC(CO)OC(=O)CCCCCCCCCCCCCCC` (stereo unspecified) [1,2-Dipalmitin]: the Activity result was “is not an inhibitor [-]”.
Same read-out and setting: the value for `CC/C=C/C/C=C/C/C=C/CCCCCCCC(=O)OCC(O)CO` (stereo unspecified) [1-Monolinolenin] was “inhibitor [+]”; that for `CCCCCCCCCCCCCCCC(=O)O` [PALMITIC ACID] was “is not an inhibitor [-]”.
Consider `CCCCCCCCCCCC(=O)OCC(O)CO` (stereo unspecified) [GLYCEROL MONOLAURATE], for which the Activity entry was “inhibitor [+]”.
On to `CCCCCCCC(=O)OCC(O)CO` (stereo unspecified) [MONOCTANOIN COMPONENT A], for which the Activity result was “inhibitor [+]”.
In the case of `CCCCCC/C=C\CCCCCCCC(=O)OCC(O)CO` (stereo unspecified) [1-Monopalmitolein], the Activity result was “inhibitor [+]”.
